In ChEMBL document CHEMBL1153775, “Synthesis, structure elucidation and antitumour activity of N-substituted amides of 3-(3-ethylthio-1,2,4-triazol-5-yl)propenoic acid” (Eur J Med Chem, 2009):

Legend:
[1] = test system: T47D; assay: Cytotoxicity against human T47D cells assessed as growth inhibition at 0.28 mM after 24 hrs by spectrophotometer using BrdU labeling; format: functional; conditions: read-out: GI
Method in brief: (§1)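 Human breast carcinoma T47D cells were plated at 10⁴ cells per mL on microtiter plates. Each compound was added at three doses, given as mM equivalents of three mass concentrations. Plates were incubated for 24, 48 or 72 h. The read-out was percent growth inhibition (GI).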

[2] = Cytotoxicity against human HSF cells assessed as growth inhibition at 0.28 mM after 72 hrs by spectrophotometer using BrdU labeling; format: cell-based; conditions: read-out: GI
[3] = test system: A549; assay: Cytotoxicity against human A549 cells assessed as growth inhibition at 0.03 mM after 72 hrs by spectrophotometer using BrdU labeling; format: functional; conditions: A549, 72 h, read-out: GI
[4] = test system: A549; assay: Cytotoxicity against human A549 cells assessed as growth inhibition at 0.14 mM after 72 hrs by spectrophotometer using BrdU labeling; format: functional; conditions: A549, 72 h, read-out: GI
[5] = test system: T47D; assay: Cytotoxicity against human T47D cells assessed as growth inhibition at 0.03 mM after 72 hrs by spectrophotometer using BrdU labeling; format: functional; conditions: read-out: GI
[6] = Cytotoxicity against human HSF cells assessed as growth inhibition at 0.28 mM after 48 hrs by spectrophotometer using BrdU labeling; format: cell-based; conditions: read-out: GI
[7] = test system: A549; assay: Cytotoxicity against human A549 cells assessed as growth inhibition at 0.03 mM after 24 hrs by spectrophotometer using BrdU labeling; format: functional; conditions: A549, 24 h, read-out: GI
[8] = test system: T47D; assay: Cytotoxicity against human T47D cells assessed as growth inhibition at 0.14 mM after 24 hrs by spectrophotometer using BrdU labeling; format: functional; conditions: read-out: GI
[9] = test system: T47D; assay: Cytotoxicity against human T47D cells assessed as growth inhibition at 0.28 mM after 72 hrs by spectrophotometer using BrdU labeling; format: functional; conditions: read-out: GI; method in brief: as §1
[10] = test system: T47D; assay: Cytotoxicity against human T47D cells assessed as growth inhibition at 0.14 mM after 48 hrs by spectrophotometer using BrdU labeling; format: functional; conditions: read-out: GI
[11] = test system: A549; assay: Cytotoxicity against human A549 cells assessed as growth inhibition at 0.14 mM after 48 hrs by spectrophotometer using BrdU labeling; format: functional; conditions: A549, 48 h, read-out: GI
[12] = test system: A549; assay: Cytotoxicity against human A549 cells assessed as growth inhibition at 0.28 mM after 72 hrs by spectrophotometer using BrdU labeling; format: functional; conditions: A549, 72 h, read-out: GI
[13] = test system: T47D; assay: Cytotoxicity against human T47D cells assessed as growth inhibition at 0.03 mM after 48 hrs by spectrophotometer using BrdU labeling; format: functional; conditions: read-out: GI
[14] = test system: T47D; assay: Cytotoxicity against human T47D cells assessed as growth inhibition at 0.14 mM after 72 hrs by spectrophotometer using BrdU labeling; format: functional; conditions: read-out: GI
[15] = Cytotoxicity against human HSF cells assessed as growth inhibition at 0.28 mM after 24 hrs by spectrophotometer using BrdU labeling; format: cell-based; conditions: read-out: GI
[16] = Cytotoxicity against human HSF cells assessed as growth inhibition at 0.03 mM after 24 hrs by spectrophotometer using BrdU labeling; format: cell-based; conditions: read-out: GI
[17] = test system: A549; assay: Cytotoxicity against human A549 cells assessed as growth inhibition at 0.03 mM after 48 hrs by spectrophotometer using BrdU labeling; format: functional; conditions: A549, 48 h, read-out: GI
[18] = test system: A549; assay: Cytotoxicity against human A549 cells assessed as growth inhibition at 0.28 mM after 48 hrs by spectrophotometer using BrdU labeling; format: functional; conditions: A549, 48 h, read-out: GI
[19] = test system: T47D; assay: Cytotoxicity against human T47D cells assessed as growth inhibition at 0.28 mM after 48 hrs by spectrophotometer using BrdU labeling; format: functional; conditions: read-out: GI; method in brief: as §1
[20] = test system: A549; assay: Cytotoxicity against human A549 cells assessed as growth inhibition at 0.14 mM after 24 hrs by spectrophotometer using BrdU labeling; format: functional; conditions: A549, 24 h, read-out: GI
[21] = Cytotoxicity against human HSF cells assessed as growth inhibition at 0.14 mM after 48 hrs by spectrophotometer using BrdU labeling; format: cell-based; conditions: read-out: GI
[22] = Cytotoxicity against human HSF cells assessed as growth inhibition at 0.03 mM after 48 hrs by spectrophotometer using BrdU labeling; format: cell-based; conditions: read-out: GI
[23] = test system: A549; assay: Cytotoxicity against human A549 cells assessed as growth inhibition at 0.28 mM after 24 hrs by spectrophotometer using BrdU labeling; format: functional; conditions: A549, 24 h, read-out: GI
[24] = Cytotoxicity against human HSF cells assessed as growth inhibition at 0.03 mM after 72 hrs by spectrophotometer using BrdU labeling; format: cell-based; conditions: read-out: GI
[25] = Cytotoxicity against human HSF cells assessed as growth inhibition at 0.14 mM after 24 hrs by spectrophotometer using BrdU labeling; format: cell-based; conditions: read-out: GI
[26] = Cytotoxicity against human HSF cells assessed as growth inhibition at 0.14 mM after 72 hrs by spectrophotometer using BrdU labeling; format: cell-based; conditions: read-out: GI
[27] = test system: T47D; assay: Cytotoxicity against human T47D cells assessed as growth inhibition at 0.03 mM after 24 hrs by spectrophotometer using BrdU labeling; format: functional; conditions: read-out: GI
[28] = Cytotoxicity against human HSF cells assessed as growth inhibition at 0.16 mM after 72 hrs by spectrophotometer using BrdU labeling; format: cell-based; conditions: read-out: GI
[29] = test system: A549; assay: Cytotoxicity against human A549 cells assessed as growth inhibition at 0.32 mM after 72 hrs by spectrophotometer using BrdU labeling; format: functional; conditions: A549, 72 h, read-out: GI
[30] = test system: T47D; assay: Cytotoxicity against human T47D cells assessed as growth inhibition at 0.16 mM after 24 hrs by spectrophotometer using BrdU labeling; format: functional; conditions: read-out: GI
[31] = test system: T47D; assay: Cytotoxicity against human T47D cells assessed as growth inhibition at 0.16 mM after 48 hrs by spectrophotometer using BrdU labeling; format: functional; conditions: read-out: GI
[32] = Cytotoxicity against human HSF cells assessed as growth inhibition at 0.32 mM after 48 hrs by spectrophotometer using BrdU labeling; format: cell-based; conditions: read-out: GI
[33] = Cytotoxicity against human HSF cells assessed as growth inhibition at 0.16 mM after 24 hrs by spectrophotometer using BrdU labeling; format: cell-based; conditions: read-out: GI
[34] = Cytotoxicity against human HSF cells assessed as growth inhibition at 0.16 mM after 48 hrs by spectrophotometer using BrdU labeling; format: cell-based; conditions: read-out: GI
[35] = Cytotoxicity against human HSF cells assessed as growth inhibition at 0.32 mM after 72 hrs by spectrophotometer using BrdU labeling; format: cell-based; conditions: read-out: GI
[36] = test system: A549; assay: Cytotoxicity against human A549 cells assessed as growth inhibition at 0.32 mM after 24 hrs by spectrophotometer using BrdU labeling; format: functional; conditions: A549, 24 h, read-out: GI
[37] = test system: A549; assay: Cytotoxicity against human A549 cells assessed as growth inhibition at 0.32 mM after 48 hrs by spectrophotometer using BrdU labeling; format: functional; conditions: A549, 48 h, read-out: GI
[38] = test system: A549; assay: Cytotoxicity against human A549 cells assessed as growth inhibition at 0.16 mM after 72 hrs by spectrophotometer using BrdU labeling; format: functional; conditions: A549, 72 h, read-out: GI
[39] = test system: A549; assay: Cytotoxicity against human A549 cells assessed as growth inhibition at 0.16 mM after 48 hrs by spectrophotometer using BrdU labeling; format: functional; conditions: A549, 48 h, read-out: GI
[40] = test system: T47D; assay: Cytotoxicity against human T47D cells assessed as growth inhibition at 0.32 mM after 72 hrs by spectrophotometer using BrdU labeling; format: functional; conditions: read-out: GI; method in brief: as §1
[41] = test system: A549; assay: Cytotoxicity against human A549 cells assessed as growth inhibition at 0.16 mM after 24 hrs by spectrophotometer using BrdU labeling; format: functional; conditions: A549, 24 h, read-out: GI
[42] = test system: T47D; assay: Cytotoxicity against human T47D cells assessed as growth inhibition at 0.32 mM after 48 hrs by spectrophotometer using BrdU labeling; format: functional; conditions: read-out: GI; method in brief: as §1
[43] = Cytotoxicity against human HSF cells assessed as growth inhibition at 0.32 mM after 24 hrs by spectrophotometer using BrdU labeling; format: cell-based; conditions: read-out: GI
[44] = test system: T47D; assay: Cytotoxicity against human T47D cells assessed as growth inhibition at 0.32 mM after 24 hrs by spectrophotometer using BrdU labeling; format: functional; conditions: read-out: GI; method in brief: as §1
[45] = test system: T47D; assay: Cytotoxicity against human T47D cells assessed as growth inhibition at 0.16 mM after 72 hrs by spectrophotometer using BrdU labeling; format: functional; conditions: read-out: GI; method in brief: as §1

CCSc1n[nH]c(/C=C\C(=O)Nc2ccc(Br)cc2)n1
50%: inhibition at 72 h, 280 µM [2] | inhibition of growth at 140 µM [4] | inhibition of growth at 140 µM [11] | inhibition of growth at 280 µM [18] | inhibition of growth at 140 µM [20] | inhibition of growth at 280 µM [23]
5%: inhibition of growth at 280 µM [1] | inhibition of growth at 140 µM [8]
20%: inhibition of growth at 280 µM [19]
75%: inhibition at 48 h, 280 µM [6] | inhibition of growth at 280 µM [12] | inhibition at 24 h, 280 µM [15] | inhibition at 48 h, 140 µM [21] | inhibition at 24 h, 140 µM [25] | inhibition at 72 h, 140 µM [26]
25%: inhibition of growth at 30 µM [7] | inhibition of growth at 280 µM [9] | inhibition of growth at 140 µM [14] | inhibition of growth at 30 µM [17]
0%: inhibition of growth at 30 µM [3] | inhibition of growth at 30 µM [5] | inhibition of growth at 30 µM [13] | inhibition at 24 h, 30 µM [16] | inhibition at 48 h, 30 µM [22] | inhibition at 72 h, 30 µM [24] | inhibition of growth at 30 µM [27]
10%: inhibition of growth at 140 µM [10]

CCSc1n[nH]c(/C=C\C(=O)Nc2ccccc2Cl)n1
0%: inhibition at 72 h, 160 µM [28] | inhibition of growth at 160 µM [30] | inhibition at 24 h, 160 µM [33] | inhibition at 48 h, 160 µM [34] | inhibition of growth at 30 µM [13] | inhibition at 24 h, 30 µM [16] | inhibition at 48 h, 30 µM [22] | inhibition of growth at 320 µM [44] | inhibition of growth at 30 µM [27]
50%: inhibition at 48 h, 320 µM [32] | inhibition of growth at 320 µM [36] | inhibition of growth at 320 µM [37] | inhibition of growth at 160 µM [38] | inhibition of growth at 160 µM [39] | inhibition of growth at 160 µM [41] | inhibition of growth at 160 µM [45]
90%: inhibition of growth at 320 µM [40]
25%: inhibition of growth at 30 µM [3] | inhibition of growth at 30 µM [7] | inhibition of growth at 30 µM [17] | inhibition at 24 h, 320 µM [43]
75%: inhibition of growth at 320 µM [29] | inhibition at 72 h, 320 µM [35]
10%: inhibition of growth at 160 µM [31] | inhibition of growth at 320 µM [42]
5%: inhibition of growth at 30 µM [5] | inhibition at 72 h, 30 µM [24]
